Each structure is given as a SMILES string.

This test can be described thus: Inhibition of bovine testis hyaluronidase type 4 after 20 mins by modified Morgan-Elson method. Further details: species or system Bos taurus. In short, it runs like this:
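Bovine testis hyaluronidase (Type IV-S, 400 NF units/mL stock) preincubated with sample in 0.1 mol/L acetate buffer pH 3.5, 20 min, 37 °C. Activated with 2.5 mmol/L CaCl2 for 20 min, then rooster-comb potassium hyaluronate (0.4 mg/mL stock) added for 40 min. Stopped with NaOH, boiled with boric acid, p-dimethylaminobenzaldehyde colour read at 585 nm. Percent inhibition corrected against blanks.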
In turn, `O=C(O[C@H](C(=O)O)[C@](O)(Cc1ccc(O)c(O)c1)C(=O)O)c1ccc(O)cc1` [CIMICIFUGIC ACID H] had an IC50 of 525 µM.
For `COc1cc(/C=C/C(=O)O[C@H](C(=O)O)[C@](O)(Cc2ccc(O)c(O)c2)C(=O)O)ccc1O` [CIMICIFUGIC ACID A] the value was 112 µM; for `O=C(/C=C/c1ccc(O)c(O)c1)O[C@H](Cc1ccc(O)c(O)c1)C(=O)O` [ROSMARINIC ACID], 545 µM; for `COc1cc(/C=C/C(=O)O[C@H](C(=O)O)[C@](O)(Cc2ccc(O)cc2)C(=O)O)ccc1O[C@@H]1O[C@H](CO)[C@@H](O)[C@H](O)[C@H]1O` [SHOMASIDE C], 663 µM.
The value for `COc1cc(OC(=O)/C=C/c2ccc(O[C@@H]3O[C@H](CO)[C@H](O)[C@H](O)[C@H]3O)c(OC)c2)ccc1CCO` [SHOMASIDE E] was above 790 µM.
The value for `O=C(/C=C/c1ccc(O)c(O)c1)O[C@H](C(=O)O)[C@](O)(Cc1ccc(O)cc1)C(=O)O` [CIMICIFUGIC ACID D] was 153 µM.
`COc1ccc(/C=C/C(=O)O[C@H](C(=O)O)[C@](O)(Cc2ccc(O)c(O)c2)C(=O)O)cc1O` [CIMICIFUGIC ACID B] returned an IC50 of 82 µM.
With `COc1ccc(/C=C/C(=O)O[C@H](C(=O)O)[C@](O)(Cc2ccc(O)c(O)c2)C(=O)O)cc1OC` [CIMICIFUGIC ACID G], the IC50 was 138 µM.
For `COc1ccc(/C=C/C(=O)O[C@H](C(=O)O)[C@](O)(Cc2ccc(O)cc2)C(=O)O)cc1O` [CIMICIFUGIC ACID F] the value was 92 µM.
For `COc1cc(/C=C/C(=O)O[C@H](C(=O)O)[C@](O)(Cc2ccc(O)c(O)c2)C(=O)O)cc(OC)c1O` [CIMICIFUGIC ACID I] the value was 143 µM; for `COc1cc(/C=C/C(=O)O[C@H](C(=O)O)[C@](O)(Cc2ccc(O)cc2)C(=O)O)ccc1O` [CIMICIFUGIC ACID E], 120 µM; for `COc1cc(/C=C/C(=O)O[C@H](C(=O)O)[C@](O)(Cc2ccc(O)c(O)c2)C(=O)O)ccc1O[C@@H]1O[C@H](CO)[C@H](O)[C@H](O)[C@H]1O` [SHOMASIDE A], 573 µM.
For `COc1cc(/C=C/C(=O)O[C@H](C(=O)O)[C@](O)(Cc2ccc(O)cc2)C(=O)O)ccc1O[C@@H]1O[C@H](CO)[C@H](O)[C@H](O)[C@H]1O` [SHOMASIDE B] the value was 430 µM.
Consider `COC(=O)C(O)C(Cc1ccc(O)cc1)(OC(=O)/C=C/c1ccc(O[C@@H]2O[C@H](CO)[C@@H](O)[C@H](O)[C@H]2O)c(OC)c1)C(=O)O` (some centres not stated) [SHOMASIDE D], for which the IC50 was above 658 µM.
For `COc1cc(/C=C/C(=O)O[C@H](C(=O)O)[C@](O)(Cc2ccc(O)cc2)C(=O)O)cc(OC)c1O` [CIMICIFUGIC ACID J] the value was 193 µM; for `O=C(/C=C/c1ccc(O)cc1)O[C@H](C(=O)O)[C@](O)(Cc1ccc(O)c(O)c1)C(=O)O` [CIMICIFUGIC ACID C], 251 µM.
The molecule `O=C(/C=C/c1ccc(O)c(O)c1)O[C@H](C(=O)O)[C@](O)(Cc1ccc(O)c(O)c1)C(=O)O` [FUKINOLIC ACID] gave an IC50 of 144 µM. This IC50 is about 1.7-fold lower than that of the molecule before.

As a reminder, the IC50 is the concentration needed to halve the response being measured. High values mean lower potency, low ones higher potency.

The values are drawn from ChEMBL document CHEMBL1157074, “Hyaluronidase inhibitors from "Cimicifugae Rhizoma" (a mixture of the rhizomes of Cimicifuga dahurica and C. heracleifolia)” (J Nat Prod, 2010).
